From paper PMC5086809 (European journal of pharmacology, 2013)

Target: T1, human GPR119 receptor (G protein-coupled receptor 119) (Homo sapiens, UniProt Q8TDV5)
T1 sequence (Q8TDV5 1-335): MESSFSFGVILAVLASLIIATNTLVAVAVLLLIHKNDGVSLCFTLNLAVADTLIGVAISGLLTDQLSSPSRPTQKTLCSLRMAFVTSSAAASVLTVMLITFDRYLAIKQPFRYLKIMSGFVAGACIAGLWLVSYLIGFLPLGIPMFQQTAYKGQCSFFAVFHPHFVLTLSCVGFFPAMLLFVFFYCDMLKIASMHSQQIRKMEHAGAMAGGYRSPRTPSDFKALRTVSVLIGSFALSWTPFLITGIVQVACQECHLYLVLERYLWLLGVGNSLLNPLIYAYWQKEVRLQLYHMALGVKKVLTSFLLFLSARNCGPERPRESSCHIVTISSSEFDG
Test: HTRF cAMP accumulation assay, stable HEK293 cells
Assay type: cell-based
Outline: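 HEK293 cells stably transfected with human GPR119, selected in 800 µg/ml geneticin and kept in 400 µg/ml G418. Test compound in DMEM with 2.5% fatty acid-free BSA, 30 min at room temperature. HTRF read (d2-cAMP plus Eu-cryptate anti-cAMP, 2 h, ex 337/em 665 and 620 nm). cAMP taken from a standard curve; EC50 from a sigmoidal fit; five independent experiments.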

Structure (SMILES) | EC50 [µM]
CC(C)c1noc(C2CCN(c3ncnc(Nc4ccc(S(C)(=O)=O)cc4F)c3[N+](=O)[O-])CC2)n1 [AR231453] | 0.011
CCCCC/C=C\C/C=C\CCCCCCCC(=O)NCCO [Linoleoyl ethanolamide] | 8.11
CCCCC/C=C\C/C=C\C/C=C\C/C=C\CCCCCC(=O)NCCO [Docosatetra-7Z,10Z,13Z,16Z-enoyl ethanolamide] | 40.2
CC(C)(C)OC(=O)N1CCC(OCc2nc(-c3ccncc3)no2)CC1 [PSN632408] | 7.61
CCCCCCCC/C=C\CCCCCCCC(=O)NCCc1ccc(O)c(O)c1 [Oleoyl dopamine] | 54.8
CCCCCCCCCCCCCCCC(=O)NCCO [Palmitoyl ethanolamide] | 10.1
CCCCCCCC/C=C\CCCCCCCC(=O)NCCO [Oleoyl ethanolamide] | 7.65
CC/C=C\C/C=C\C/C=C\C/C=C\C/C=C\C/C=C\CCC(=O)NCCO [Docosahexaenoyl ethanolamide] | 63.8
CC/C=C\C/C=C\C/C=C\C/C=C\C/C=C\CCCC(=O)NCCO [Eicosapentaenoyl ethanolamide] | 65.6
CCCCCCCC/C=C\CCCCCCCC(N)=O [Oleamide] | 42.9
CCCCC/C=C\C/C=C\C/C=C\CCCCCCC(=O)NCCO [Dihomo-γ-linolenoyl ethanolamide] | 25.6
